Reference: ChEMBL document CHEMBL5223165, “Discovery of Coumarin-Based MEK1/2 PROTAC Effective in Human Cancer Cells” (ACS Med Chem Lett, 2023)
Calls of active or inactive are those of the source. The rule behind the calls is not given here.

Legend:
A-375 [1] = test: Antiproliferative activity against human A-375 cells incubated for 4 days by MTT assay; format: functional, cell-based; details: A-375, 96 h
[2] = target: T1, von Hippel-Lindau disease tumor suppressor/Dual specificity mitogen-activated protein kinase kinase 2/Dual specificity mitogen-activated protein kinase kinase 1 (Homo sapiens) (UniProt P36507+Q02750+P40337); test: Protac activity at VHL/MEK1/2 in human A549 cells assessed as MEK1/2 degradation at 10 uM incubated for 24 hrs by Western blot analysis relative to control; format: cell-based
T1 sequence (P36507 whole entry, looked up): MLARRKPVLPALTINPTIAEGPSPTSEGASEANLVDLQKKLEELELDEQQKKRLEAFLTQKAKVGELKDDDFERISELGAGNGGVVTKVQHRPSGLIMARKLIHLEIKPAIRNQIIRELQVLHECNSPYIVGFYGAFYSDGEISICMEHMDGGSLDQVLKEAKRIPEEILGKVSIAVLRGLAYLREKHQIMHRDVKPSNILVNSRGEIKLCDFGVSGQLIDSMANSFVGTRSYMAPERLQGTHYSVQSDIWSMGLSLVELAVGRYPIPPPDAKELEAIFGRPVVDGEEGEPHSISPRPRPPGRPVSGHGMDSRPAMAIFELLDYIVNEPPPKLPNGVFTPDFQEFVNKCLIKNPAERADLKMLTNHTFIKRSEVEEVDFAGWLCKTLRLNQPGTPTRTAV
T1 sequence (P40337 whole entry, looked up): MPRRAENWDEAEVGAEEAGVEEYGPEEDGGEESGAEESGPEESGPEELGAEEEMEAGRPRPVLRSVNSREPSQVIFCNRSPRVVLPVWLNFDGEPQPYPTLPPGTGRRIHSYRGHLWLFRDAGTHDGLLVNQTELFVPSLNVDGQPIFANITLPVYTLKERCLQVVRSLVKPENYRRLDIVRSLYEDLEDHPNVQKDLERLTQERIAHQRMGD
T1 sequence (Q02750 whole entry, looked up): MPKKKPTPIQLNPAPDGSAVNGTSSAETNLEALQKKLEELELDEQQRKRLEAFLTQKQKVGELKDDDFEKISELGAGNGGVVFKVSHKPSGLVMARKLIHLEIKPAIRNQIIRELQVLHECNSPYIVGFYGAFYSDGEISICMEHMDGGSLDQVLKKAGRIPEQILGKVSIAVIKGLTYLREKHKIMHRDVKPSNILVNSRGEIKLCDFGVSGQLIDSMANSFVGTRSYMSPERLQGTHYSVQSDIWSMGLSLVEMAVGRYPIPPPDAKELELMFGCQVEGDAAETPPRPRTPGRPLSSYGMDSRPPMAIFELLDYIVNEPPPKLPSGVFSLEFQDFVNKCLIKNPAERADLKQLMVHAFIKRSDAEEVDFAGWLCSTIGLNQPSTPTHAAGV

[3] = target: T2, Protein cereblon/Dual specificity mitogen-activated protein kinase kinase 1/Dual specificity mitogen-activated protein kinase kinase 2 (Homo sapiens) (UniProt P36507+Q02750+Q96SW2); test: Protac activity at CRBN/MEK1/2 in human A549 cells assessed as MEK1/2 degradation at 1 uM incubated for 24 hrs by Western blot analysis relative to control; format: cell-based
T2 sequence (P36507 whole entry, looked up): as the sequence (P36507 whole entry, looked up) above
T2 sequence (Q02750 whole entry, looked up): as the sequence (Q02750 whole entry, looked up) above
T2 sequence (Q96SW2 whole entry, looked up): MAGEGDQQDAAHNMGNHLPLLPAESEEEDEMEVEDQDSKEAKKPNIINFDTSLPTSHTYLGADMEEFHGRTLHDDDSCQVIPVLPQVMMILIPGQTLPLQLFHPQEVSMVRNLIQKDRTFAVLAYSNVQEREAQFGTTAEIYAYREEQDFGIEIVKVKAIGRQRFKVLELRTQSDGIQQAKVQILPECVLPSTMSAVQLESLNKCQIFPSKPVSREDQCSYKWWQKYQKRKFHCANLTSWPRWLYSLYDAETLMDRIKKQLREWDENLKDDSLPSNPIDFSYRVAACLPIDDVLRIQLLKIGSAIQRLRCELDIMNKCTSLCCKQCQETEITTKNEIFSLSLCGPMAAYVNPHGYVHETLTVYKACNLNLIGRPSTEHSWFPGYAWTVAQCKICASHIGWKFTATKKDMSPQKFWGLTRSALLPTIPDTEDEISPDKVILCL

[4] = target: T2, Protein cereblon/Dual specificity mitogen-activated protein kinase kinase 1/Dual specificity mitogen-activated protein kinase kinase 2 (Homo sapiens); test: Protac activity at CRBN/MEK1/2 in human A549 cells assessed as MEK1/2 degradation at 10 uM incubated for 24 hrs by Western blot analysis relative to control; format: cell-based
[5] = target: T1, von Hippel-Lindau disease tumor suppressor/Dual specificity mitogen-activated protein kinase kinase 2/Dual specificity mitogen-activated protein kinase kinase 1 (Homo sapiens); test: Protac activity at VHL/MEK1/2 in human A549 cells assessed as MEK1/2 degradation at 1 uM incubated for 24 hrs by Western blot analysis relative to control; format: cell-based
A-375 [6] = test: Antiproliferative activity against human A-375 cells assessed as inhibition of cell growth at 10 uM incubated for 48 hrs by MTT assay; format: functional; parameters: scale not given: the % may be the effect or the level left
[7] = target: Dual specificity mitogen-activated protein kinase kinase 1 (Homo sapiens, UniProt Q02750); test: Induction of MEK1 degradation in human A549 cells incubated for 24 hrs by Western blot analysis; format: cell-based
Chain of Dual specificity mitogen-activated protein kinase kinase 1 (Q02750 whole entry): as the sequence (Q02750 whole entry, looked up) above
How it was run: (§1)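 A549 cells exposed to a range of degrader concentrations for 24 h. MEK1 and MEK2 protein levels were read by Western blot, and a separate half-maximal degradation concentration (DC50) was derived for each.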

[8] = target: Dual specificity mitogen-activated protein kinase kinase 2 (Homo sapiens, UniProt P36507); test: Induction of MEK2 degradation in human A549 cells incubated for 24 hrs by Western blot analysis; format: cell-based; how it was run: as §1
Chain of Dual specificity mitogen-activated protein kinase kinase 2 (P36507 whole entry): as the sequence (P36507 whole entry, looked up) above

[9] = target: T3, Dual specificity mitogen-activated protein kinase kinase; MEK1/2 (Homo sapiens, UniProt P36507+Q02750); test: Induction of MEK1/2 degradation in human A549 cells at 1 uM incubated for 24 hrs in presence of MG132 by Western blot analysis; format: cell-based
T3 sequence (P36507 whole entry, looked up): as above
T3 sequence (Q02750 whole entry, looked up): as the sequence (Q02750 whole entry, looked up) above

[10] = target: T3, Dual specificity mitogen-activated protein kinase kinase; MEK1/2; test: Induction of MEK1/2 degradation in human A549 cells assessed as reduction in pERK1/2 levels at 1 to 30 uM incubated for 24 hrs by Western blot analysis; format: cell-based; details: dose 1-30 µM
[11] = target: T3, Dual specificity mitogen-activated protein kinase kinase; MEK1/2; test: Induction of MEK1/2 degradation in human A549 cells at 1 uM incubated for 24 hrs by Western blot analysis; format: cell-based
How it was run: (§2)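 Time course in A549 cells at 1 μM degrader, sampled at several time points up to 24 h. MEK1/2 protein reduction was judged by Western blot at each time point.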

[12] = target: T3, Dual specificity mitogen-activated protein kinase kinase; MEK1/2; test: Induction of MEK1/2 degradation in human A549 cells at 1 uM incubated for 24 hrs in presence of MLN4924 by Western blot analysis; format: cell-based
[13] = target: T3, Dual specificity mitogen-activated protein kinase kinase; MEK1/2; test: Induction of MEK1/2 degradation in human A549 cells at 1 uM incubated for 4 hrs by Western blot analysis; format: cell-based; how it was run: as §2
[14] = target: T3, Dual specificity mitogen-activated protein kinase kinase; MEK1/2; test: Induction of MEK1/2 degradation in human A-375 cells incubated for 24 hrs by Western blot analysis; format: cell-based
How it was run: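 A375 cells were given a concentration series of degrader for 24 h. MEK1/2 protein was quantified by immunoblot, and the DC50 (half-maximal degradation concentration) was taken from the dose-response.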

A549 = test: Antiproliferative activity against human A549 cells incubated for 4 days by MTT assay; format: functional, cell-based; details: A549, 96 h
[15] = Selectivity ratio of IC50 for human A549 cells to IC50 for human A-375 cells; format: functional
[16] = target: T3, Dual specificity mitogen-activated protein kinase kinase; MEK1/2; test: Induction of MEK1/2 degradation in human A549 cells at 1 uM incubated for 24 hrs in presence of 3-(3-amino-2-fluorobenzyl)-4-methyl-7-(pyrimidin-2-yloxy)-2H-chromen-2-one by Western blot analysis; format: cell-based
[17] = target: T3, Dual specificity mitogen-activated protein kinase kinase; MEK1/2; test: Induction of MEK1/2 degradation in human A549 cells at 1 uM incubated for 24 hrs in presence of (2S,4R)-1-((S)-2-amino-3,3-dimethylbutanoyl)-4-hydroxy-N-((S)-1-(4-(4-methylthiazol-5-yl)phenyl)ethyl)pyrrolidine-2-carboxamide by Western blot analysis; format: cell-based

CNS(=O)(=O)Nc1cccc(Cc2c(C)c3ccc(Oc4ncccn4)cc3oc2=O)c1F
IC50 (A-375 [1]): 1900 nM

Cc1ncsc1-c1ccc([C@H](C)NC(=O)[C@@H]2C[C@@H](O)CN2C(=O)[C@@H](NCCOCCOCCn2cc(CNc3cccc(Cc4c(C)c5ccc(Oc6ncccn6)cc5oc4=O)c3F)nn2)C(C)(C)C)cc1
Activity [2]: 20%

Cc1c(Cc2cccc(NC(=O)CCCCCNC(=O)CCC(=O)Nc3cccc4c3C(=O)N(C3CCC(=O)NC3=O)C4=O)c2F)c(=O)oc2cc(Oc3ncccn3)ccc12 (configuration not stated)
Activity [3]: inactive

Cc1c(Cc2cccc(NCc3cn(CCOCCOCCOCCNc4cccc5c4C(=O)N(C4CCC(=O)NC4=O)C5=O)nn3)c2)c(=O)oc2cc(Oc3ncccn3)ccc12 (configuration not stated)
Activity [4]: inactive

Cc1c(Cc2cccc(NCc3cn(CCOCCOCCOCCOCCOCCNc4cccc5c4C(=O)N(C4CCC(=O)NC4=O)C5=O)nn3)c2F)c(=O)oc2cc(Oc3ncccn3)ccc12 (configuration not stated)
Activity [4]: inactive

Cc1ncsc1-c1ccc([C@H](C)NC(=O)[C@@H]2C[C@@H](O)CN2C(=O)[C@@H](NC(=O)CCC(=O)NCCCCCCCCCCCC(=O)Nc2cccc(Cc3c(C)c4ccc(Oc5ncccn5)cc4oc3=O)c2)C(C)(C)C)cc1
Activity [5]: < 5%

Cc1ncsc1-c1ccc([C@H](C)NC(=O)[C@@H]2C[C@@H](O)CN2C(=O)[C@@H](NC(=O)CCC(=O)NCCCCCCC(=O)Nc2cccc(Cc3c(C)c4ccc(Oc5ncccn5)cc4oc3=O)c2F)C(C)(C)C)cc1
Activity [5]: 70%

Cc1ncsc1-c1ccc([C@H](C)NC(=O)[C@@H]2C[C@@H](O)CN2C(=O)[C@@H](NC(=O)CCC(=O)NCCCCCCC(=O)Nc2cccc(Cc3c(C)c4ccc(Oc5ncccn5)cc4oc3=O)c2)C(C)(C)C)cc1
Activity [5]: < 5%

Cc1c(Cc2cccc(NC(=O)CCCCCCNC(=O)CCC(=O)Nc3cccc4c3C(=O)N(C3CCC(=O)NC3=O)C4=O)c2F)c(=O)oc2cc(Oc3ncccn3)ccc12 (configuration not stated)
Activity [3]: 45%

Cc1ncsc1-c1ccc([C@H](C)NC(=O)[C@@H]2C[C@@H](O)CN2C(=O)[C@@H](NC(=O)CCC(=O)NCCCCCC(=O)Nc2cccc(Cc3c(C)c4ccc(Oc5ncccn5)cc4oc3=O)c2F)C(C)(C)C)cc1
Activity [5]: 72%

Cc1ncsc1-c1ccc([C@H](C)NC(=O)[C@@H]2C[C@@H](O)CN2C(=O)[C@@H](NCCOCCOCCOCCOCCOCCn2cc(CNc3cccc(Cc4c(C)c5ccc(Oc6ncccn6)cc5oc4=O)c3)nn2)C(C)(C)C)cc1
Activity [2]: inactive

Cc1ncsc1-c1ccc([C@H](C)NC(=O)[C@@H]2C[C@@H](O)CN2C(=O)[C@@H](NCCOCCOCCn2cc(CNc3cccc(Cc4c(C)c5ccc(Oc6ncccn6)cc5oc4=O)c3)nn2)C(C)(C)C)cc1
Activity [2]: inactive

Cc1ncsc1-c1ccc([C@H](C)NC(=O)[C@@H]2C[C@@H](O)CN2C(=O)[C@@H](NC(=O)CCC(=O)NCCCC(=O)Nc2cccc(Cc3c(C)c4ccc(Oc5ncccn5)cc4oc3=O)c2)C(C)(C)C)cc1
Activity (A-375 [6]): 21%
Activity [5]: < 5%

Cc1ncsc1-c1ccc([C@H](C)NC(=O)[C@@H]2C[C@@H](O)CN2C(=O)[C@@H](NC(=O)CCC(=O)NCCCC(=O)Nc2cccc(Cc3c(C)c4ccc(Oc5ncccn5)cc4oc3=O)c2F)C(C)(C)C)cc1
Activity (A-375 [6]): 13%
Activity [5]: 20%

Cc1c(Cc2cccc(NCc3cn(CCOCCOCCOCCNc4cccc5c4C(=O)N(C4CCC(=O)NC4=O)C5=O)nn3)c2F)c(=O)oc2cc(Oc3ncccn3)ccc12 (configuration not stated)
Activity [4]: inactive

Cc1c(Cc2cccc(NCc3cn(CCOCCOCCOCCOCCNc4cccc5c4C(=O)N(C4CCC(=O)NC4=O)C5=O)nn3)c2)c(=O)oc2cc(Oc3ncccn3)ccc12 (configuration not stated)
Activity [4]: inactive

Cc1c(Cc2cccc(NC(=O)CCCCNC(=O)CCC(=O)Nc3cccc4c3C(=O)N(C3CCC(=O)NC3=O)C4=O)c2F)c(=O)oc2cc(Oc3ncccn3)ccc12 (configuration not stated)
Activity [3]: < 5%

Cc1ncsc1-c1ccc([C@H](C)NC(=O)[C@@H]2C[C@@H](O)CN2C(=O)[C@@H](NCCOCCOCCOCCOCCn2cc(CNc3cccc(Cc4c(C)c5ccc(Oc6ncccn6)cc5oc4=O)c3)nn2)C(C)(C)C)cc1
Activity [2]: inactive

Cc1ncsc1-c1ccc([C@H](C)NC(=O)[C@@H]2C[C@@H](O)CN2C(=O)[C@@H](NC(=O)CCC(=O)NCCCCCCCCCCC(=O)Nc2cccc(Cc3c(C)c4ccc(Oc5ncccn5)cc4oc3=O)c2)C(C)(C)C)cc1
Activity [5]: < 5%

Cc1ncsc1-c1ccc([C@H](C)NC(=O)[C@@H]2C[C@@H](O)CN2C(=O)[C@@H](NCCOCCOCCOCCn2cc(CNc3cccc(Cc4c(C)c5ccc(Oc6ncccn6)cc5oc4=O)c3)nn2)C(C)(C)C)cc1
Activity [2]: inactive

Cc1ncsc1-c1ccc([C@H](C)NC(=O)[C@@H]2C[C@@H](O)CN2C(=O)[C@@H](NC(=O)CCC(=O)NCCCCC(=O)Nc2cccc(Cc3c(C)c4ccc(Oc5ncccn5)cc4oc3=O)c2F)C(C)(C)C)cc1
DC50 [7]: 300 nM
DC50 [8]: 200 nM
Activity [9]: inactive
Activity [10]: Active
Activity (A-375 [6]): 60%
Activity [11]: > 70%
Activity [12]: inactive
Activity [13]: Active
DC50 [14]: 2800 nM
Activity [5]: 85%
IC50 (A-375 [1]): 2800 nM
IC50 (A549): 27300 nM
Ratio IC50 [15]: 10
Activity [16]: inactive
Activity [17]: inactive

Cc1ncsc1-c1ccc([C@H](C)NC(=O)[C@@H]2C[C@@H](O)CN2C(=O)[C@@H](NCCOCCOCCOCCn2cc(CNc3cccc(Cc4c(C)c5ccc(Oc6ncccn6)cc5oc4=O)c3F)nn2)C(C)(C)C)cc1
Activity [2]: inactive

Cc1ncsc1-c1ccc([C@H](C)NC(=O)[C@@H]2C[C@@H](O)CN2C(=O)[C@@H](NC(=O)CCC(=O)NCCCCCCCC(=O)Nc2cccc(Cc3c(C)c4ccc(Oc5ncccn5)cc4oc3=O)c2F)C(C)(C)C)cc1
Activity [5]: 78%

Cc1c(Cc2cccc(NCc3cn(CCOCCOCCOCCOCCOCCNc4cccc5c4C(=O)N(C4CCC(=O)NC4=O)C5=O)nn3)c2)c(=O)oc2cc(Oc3ncccn3)ccc12 (configuration not stated)
Activity [4]: inactive

Cc1c(Cc2cccc(NC(=O)CCCCCCCNC(=O)CCC(=O)Nc3cccc4c3C(=O)N(C3CCC(=O)NC3=O)C4=O)c2F)c(=O)oc2cc(Oc3ncccn3)ccc12 (configuration not stated)
Activity [3]: 30%

Cc1ncsc1-c1ccc([C@H](C)NC(=O)[C@@H]2C[C@@H](O)CN2C(=O)[C@@H](NCCOCCOCCOCCOCCn2cc(CNc3cccc(Cc4c(C)c5ccc(Oc6ncccn6)cc5oc4=O)c3F)nn2)C(C)(C)C)cc1
Activity [2]: inactive

Cc1ncsc1-c1ccc([C@H](C)NC(=O)[C@@H]2C[C@@H](O)CN2C(=O)[C@@H](NCCOCCOCCOCCOCCOCCn2cc(CNc3cccc(Cc4c(C)c5ccc(Oc6ncccn6)cc5oc4=O)c3F)nn2)C(C)(C)C)cc1
Activity [2]: inactive

Cc1c(Cc2cccc(NCc3cn(CCOCCOCCNc4cccc5c4C(=O)N(C4CCC(=O)NC4=O)C5=O)nn3)c2F)c(=O)oc2cc(Oc3ncccn3)ccc12 (configuration not stated)
Activity [4]: inactive

Cc1c(Cc2cccc(NCc3cn(CCOCCOCCNc4cccc5c4C(=O)N(C4CCC(=O)NC4=O)C5=O)nn3)c2)c(=O)oc2cc(Oc3ncccn3)ccc12 (configuration not stated)
Activity [4]: inactive

Cc1c(Cc2cccc(NC(=O)CCCNC(=O)CCC(=O)Nc3cccc4c3C(=O)N(C3CCC(=O)NC3=O)C4=O)c2F)c(=O)oc2cc(Oc3ncccn3)ccc12 (configuration not stated)
Activity [3]: inactive

Cc1c(Cc2cccc(NCc3cn(CCOCCOCCOCCOCCNc4cccc5c4C(=O)N(C4CCC(=O)NC4=O)C5=O)nn3)c2F)c(=O)oc2cc(Oc3ncccn3)ccc12 (configuration not stated)
Activity [4]: inactive
